MrgX1 antagonist – antagonists of human MrgX1 receptor | MRGX1-HEK293 calcium flux, Fluo-4, BAM8-22 antagonism; hits give low values | B-score at 10 µM | 310,000 tested, 1.3% active | AID 588676;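 active = calcium-response B-score plate-corrected more than 3 library SD below zero, starting fluorescence within 5 deviations, no agonist response on first addition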;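 note: peak minus trough fluorescence over baseline after final BAM8-22 challenge near maximal dose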
Target sequence (Q96LB2 whole entry, looked up): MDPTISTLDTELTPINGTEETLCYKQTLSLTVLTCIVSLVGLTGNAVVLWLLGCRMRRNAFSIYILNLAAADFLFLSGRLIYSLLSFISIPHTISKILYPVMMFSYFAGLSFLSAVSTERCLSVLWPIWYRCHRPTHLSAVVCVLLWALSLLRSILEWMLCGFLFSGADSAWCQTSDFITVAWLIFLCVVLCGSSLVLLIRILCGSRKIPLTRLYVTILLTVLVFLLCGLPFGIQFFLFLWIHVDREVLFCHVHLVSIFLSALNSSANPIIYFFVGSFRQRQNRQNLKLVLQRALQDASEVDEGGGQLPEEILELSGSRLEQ
MrgX1 agonist – activates human MrgX1 receptor signaling. B-score at 10 µM. Q96LB2. MrgX1-HEK293 cells, Fluo-4 calcium fluorescence, agonist mode; hits give high values. 310,000 tested, 0.44% active;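 active = calcium response B-score plate-corrected fluorescence ratio at least 3 library SD, with starting fluorescence B-score inside 5 SD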
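Test system: HEK293 cells stably expressing human MrgX1 receptor; Input: fifteen thousand cells per well; Dosing: compound delivered in addition one of three; Schedule: overnight seeding, then 1 h dark dye loading; Technique: Fluo-4 NW calcium fluorescence; Measure: B-scored fluorescence response ratio; Controls: positive and negative controls per plate.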
RGS4 pot – potentiators or activators of RGS4; HEK293 M3R/inducible RGS4, carbachol calcium flux Fluo4; hits give low values; B-score at 10 µM; 310,000 tested, 0.92% active; AID 463111;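 active = B-score of the integrated calcium signal more than 4 SD below the library mean, with starting fluorescence not abnormally high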;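 note: negative B-score means reduced calcium response which marks RGS4 activation or potentiation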
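System: HEK293 FlpIn-TREx cells, stable M3R, doxycycline-inducible RGS4. Timing: overnight RGS4 induction, 30 min dye load 37 °C, 20 min compound RT. Also added: carbachol, ECmax concentration. Measured by: Fluo4 fluorescence kinetic imaging of calcium. Evaluation: integrated calcium ratio converted to B score.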
RGS4 block – human RGS4 inhibition; P49798; 310,000 tested, 0.45% active; AID 463165; B-score at 10 µM; HEK293 M3R/RGS4 inducible, Fluo-4 calcium flux; hits give high values; triggered by carbachol at its EC20;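 active = B-score, a plate-corrected calcium signal, over three deviations above library mean, with baseline fluorescence within five deviations of library mean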;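 note: RGS4 expression induced by doxycycline in cells with stable M3 receptor; B-score is computed from the integrated fluorescence ratio over baseline after carbachol; higher B-score means a larger calcium signal and so more RGS4 inhibition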
Target sequence (P49798 whole entry, looked up): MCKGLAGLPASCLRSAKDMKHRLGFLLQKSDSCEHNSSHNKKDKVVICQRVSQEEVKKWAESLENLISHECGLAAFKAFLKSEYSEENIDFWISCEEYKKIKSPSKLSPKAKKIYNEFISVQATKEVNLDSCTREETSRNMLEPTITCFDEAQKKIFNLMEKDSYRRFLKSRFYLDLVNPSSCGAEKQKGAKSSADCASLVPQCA
MrgX1 allo act – allosterically activates human MrgX1 receptor signaling | MrgX1-HEK293, Fluo-4 calcium flux, FDSS; hits give high values | B-score at 10 µM | 310,000 tested, 0.63% active | AID 588675;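 active = plate-corrected calcium response at least 3 library SD above typical, normal starting fluorescence, not activating the receptor alone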;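 note: compound read alongside a low EC10 to EC30 dose of BAM8-22 agonist; peak minus trough fluorescence over baseline measured at the second addition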
RGS4 activ val – RGS4 activation, validation assay. shares compounds with RGS4 pot. HEK293 M3R/RGS4 inducible, carbachol calcium flux Fluo4. inhibition, % at 10 µM. 1,100 tested, 89% active. AID 602282;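 active = inhibition above 3 SD of the buffer control wells, cut at about 41% in these data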;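 note: signal is the integrated peak-minus-minimum Fluo4 fluorescence over baseline ratio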
M3R Ca counter – RGS4 activator counter-screen hit in non-induced cells | 1,100 tested, 82% active | HEK293 M3R non-induced RGS4, Fluo4 calcium flux; after carbachol challenge at its EC90 | AID 602283 | shares compounds with RGS4 pot | inhibition, % at 10 µM;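 active = inhibition exceeding 3 SD of buffer-only control wells, cut at about 26% in these data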;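 note: percent drop in integrated peak-minus-baseline over baseline Fluo4 ratio after carbachol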
Hits are given with their value; 0 = inactive; - = no result given. Sampled rows, rich in hits. Any-hit rate of the full collection: about 3.5%.

SMILES | MrgX1 antagonist | MrgX1 agonist | RGS4 pot | RGS4 block | MrgX1 allo act | RGS4 activ val | M3R Ca counter
CCOc1ccc2c(c1)C(N(CCN1CCOCC1)C(=S)Nc1ccccc1OC)CC(C)(C)O2 (configuration not stated) | 0 | 0 | 0 | 0 | 0 | - | -
O=C(OCC(=O)N(CCc1ccccc1)Cc1ccccc1)c1ccccc1O | 0 | 0 | 0 | 0 | 0 | - | -
CSc1ccccc1NC(=O)CN1CCCCC1C (configuration not stated) | 0 | 0 | 0 | 0 | 0 | - | -
CCC(C)c1ccc(O)c(NC(=O)c2cccnc2)c1 (configuration not stated) | 0 | 0 | 0 | 0 | 0 | - | -
CCc1ccc(NC(=O)CCc2nc3cccnc3n2Cc2ccc(OC)cc2)cc1 | 0 | 0 | -8 | 0 | 0 | 0 | 0
COC(=O)NC(=S)Nc1ccc(Oc2ccc(Cl)cc2Cl)c(Cl)c1 | 0 | 0 | -7.8 | 0 | 0 | 92 | 70
O=C(c1ccc2c(c1)OCO2)C1CCCN(C2CCN(CCc3ccccc3)CC2)C1 (configuration not stated) | 0 | 0 | -13.2 | 0 | 0 | 87.0 | 55.3
Cc1nc2c([nH]c3ccccc32)c(=O)n1N | 0 | 0 | 0 | 0 | 0 | - | -
O=C1CCSc2ccc(Cl)cc2N1Cc1ccc(Cl)cc1 | 0 | 0 | -10 | 0 | 0 | 90 | 86
CCn1cc(Cl)c(C(=O)N2N=C(c3ccc4ccccc4c3)CC2c2ccccc2O)n1 (configuration not stated) | 0 | 0 | 0 | 0 | 0 | - | -
C[N+]1=C(/C=C/Nc2ccccc2Cl)C(C)(C)c2ccccc21 | 0 | 0 | 0 | 0 | 0 | - | -
O=C(c1nc2ccccn2c1CNCCn1ccc2ccccc21)N1CCOCC1 | 0 | 0 | 0 | 0 | 0 | - | -
CCN=C(NCC)SC1CC(=O)N(CCc2ccccc2)C1=O (configuration not stated) | 0 | 0 | 0 | 0 | 0 | - | -
Cc1cccc2c1Sc1ccc(Cl)cc1CC2N1CCNCC1 (configuration not stated) | 0 | 0 | -7.6 | 0 | 0 | 93 | 96
COc1ccc(-c2oc3ncnc(NCCN4CCOCC4)c3c2-c2ccc(OC)cc2)cc1 | 0 | 0 | -9.8 | 0 | 0 | 88 | 70
COc1cc(/C=N/c2oc(-c3ccccc3)cc2C#N)ccc1O | 0 | 0 | -7.8 | 0 | 0 | 0 | 0
CCCCOc1ccc(C(=O)OC2CC(C)N(C)CC2C)cc1 (configuration not stated) | 0 | 0 | -9.5 | 0 | 0 | 91 | 86
Cc1ccc2cc(NC(=O)c3ccc(C(C)(C)C)cc3)ccc2n1 | 0 | 0 | -8.2 | 0 | 0 | 84 | 81
CCN(CC)CCCOC(=O)C1(c2ccccc2)CCCC1 | 0 | 0 | -11 | 0 | 0 | 95 | 93
Cc1ccccc1-n1c(SC(C)C(=O)N2CCN(C)CC2)nc2ccccc2c1=O (configuration not stated) | 0 | 0 | 0 | 0 | 0 | - | -
O=C(NC1CCCCC1)N1CCSC1=Nc1ccccc1 | 0 | 0 | -8.17 | 0 | 0 | 79.5 | 42.8
Cc1cccc(C(=O)OCC(=O)Nc2c(C)nn(-c3ccccc3)c2C)c1O | 0 | 0 | 0 | 0 | 0 | - | -
CC(=O)[C@H]1CC[C@H]2[C@@H]3CCC4=CC(=O)CC[C@]4(C)[C@H]3[C@H](O)C[C@]12C | 0 | 0 | 0 | 0 | 0 | - | -
Cc1cc(NC2CCCC2)n2ncc(-c3ccccc3)c2n1 | 0 | 0 | 0 | 0 | 0 | - | -
Cc1cc(C(=O)N2CCCC(CCC(=O)N3CCN(c4ccccn4)CC3)C2)c(C)o1 (configuration not stated) | 0 | 0 | 0 | 0 | 0 | - | -
SMILES | MrgX1 antagonist | MrgX1 agonist | RGS4 pot | RGS4 block | MrgX1 allo act | RGS4 activ val | M3R Ca counter
COC(=O)c1[nH]c2ccc(C)cc2c1NC(=O)CN1CCN(c2ccccc2)CC1 | 0 | 0 | 0 | 0 | 0 | - | -
CN(CC(=O)Nc1ccc(Cl)c(S(=O)(=O)N(C)C)c1)Cc1ccccc1 | 0 | 0 | 0 | 0 | 0 | - | -
O=C(CCN1CCOCC1)N1c2ccccc2Sc2ccc(Cl)cc21 | 0 | 0 | -8.9 | 0 | 0 | 92 | 90
CCOC(=O)c1c(-c2ccccc2)c2cc(OC)ccc2n1CCCN(C)C | 0 | 0 | 0 | 0 | 0 | - | -
O=[N+]([O-])c1cccc(-c2cn3nc(-c4ccccc4)c(-c4ccccc4)nc3n2)c1 | 0 | 0 | 0 | 0 | 0 | - | -
CCOC(=O)c1ccc(NC(=S)N2CCCC(C)C2)cc1 (configuration not stated) | 0 | 0 | -8.9 | 0 | 0 | 79 | 26
Cn1cc(CN2C[C@]3(C)C[C@H]2CC(C)(C)C3)c(-c2ccc3c(c2)OCCO3)n1 | 0 | 0 | -8.94 | 0 | 0 | 88.0 | 46.8
CCN1CCN(Cc2cccc(Oc3ccccc3)c2)CC1 | 0 | 0 | -8 | 0 | 0 | 62 | 84
COc1cccc(C(=O)C2CCCN(Cc3cccc(-n4nc(C)cc4C)c3)C2)c1 (configuration not stated) | 0 | 0 | -9.79 | 0 | 0 | 93.0 | 75.3
CC[N+]1(C)CCC(=C2c3ccccc3CC(=O)c3sccc32)CC1 (configuration not stated) | -6.7 | 0 | -11 | 0 | 0 | 95 | 84
COc1ccc(CN2CCN(C(=O)c3cccc4ccccc34)CC2)c(OC)c1OC | 0 | 0 | 0 | 0 | 0 | - | -
CC(=O)c1ccc(N2CCN(CC(O)COC(c3ccccc3)c3ccccc3C)CC2)cc1 (configuration not stated) | 0 | 0 | -10.7 | 0 | 0 | 94.5 | 82.8
Cc1cccc(C(=O)NC(=S)NNC(=O)COc2ccc(Cl)cc2)c1 | - | - | -11 | 0 | - | 58 | 50
Cc1ccccc1-c1nn2c(-c3ccccc3)nnc2s1 | 0 | 0 | -7.72 | 0 | 0 | 0 | 0
CCN(CC#CCC(O)(c1ccccc1)c1ccccc1)C(C)C | 0 | 0 | -8.3 | 0 | 0 | 79 | 30
C=CCn1c(-c2ccccc2[N+](=O)[O-])n[nH]c1=S | 0 | 0 | 0 | 0 | 0 | - | -
COc1ccc(CCNC(=O)C(=O)NCC2CCCN2S(=O)(=O)c2cc(C)ccc2C)cc1 (configuration not stated) | 0 | 0 | -9.5 | 0 | 0 | 74 | 26
CCCCN(C)C(=O)c1nc2ccccn2c1CN1CCN(C(=O)c2cccs2)CC1 | 0 | 0 | 0 | 0 | 0 | - | -
CC(C)=CCc1c(O)ccc2c1OC(c1ccc(O)c(O)c1)CC2=O (configuration not stated) | 0 | 0 | -8.7 | 0 | 0 | 93 | 78
Cc1cc(NC(=O)c2cnn3c(C(F)(F)F)cc(-c4ccccc4)nc23)no1 | 0 | 0 | -10 | 0 | 0 | 94 | 74
Cc1cccn2c(=O)c(C=NCc3ccccc3)c(NCCO)nc12 | 0 | 0 | 0 | 0 | 0 | - | -
CC(C)(C)c1ccc(OCCC(=O)OCC(=O)Nc2cccnc2Cl)cc1 | 0 | 0 | 0 | 0 | 0 | - | -
Cc1cccc2nc(COc3ccc(Cl)c4cccnc34)cn12 | 0 | 0 | -10 | 0 | 0 | 0 | 84
COc1ccc(-c2nn(-c3ccccc3)cc2C=O)cc1[N+](=O)[O-] | 0 | 0 | 0 | 0 | 0 | - | -
O=C(NCCNCc1cccs1)c1ccccc1F | 0 | 0 | 0 | 0 | 0 | - | -

Compound activity from PubChem BioAssay.
